Experimental data reported in ChEMBL document CHEMBL3046655, “Schiff bases as potential fungicides and nitrification inhibitors” (2009).
In brackets after ≈: the same amount, converted by molar mass. Activity calls are given as the source filed them. The rule behind the calls is not given here.

What was measured:
Athelia rolfsii = experiment: Fungicidal activity against Athelia rolfsii assessed as fungal growth inhibition at 28 degC by poisoned food technique; assay type: functional; settings: Agroathelia rolfsii; for EC50: read-out: ED50 (the source's name)
In short: (§1)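 Poisoned-food assay on PDA. A 5 mm plug from the growing edge of a 2-week colony was placed centrally. Plates were held at 28 °C until control growth was nearly complete. Colony diameter was measured; n=4. Inhibition = (C−T)×100/C, Abbott-corrected; ED50 by probit.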

Macrophomina phaseolina = experiment: Fungicidal activity against Rhizoctonia bataticola assessed as fungal growth inhibition at 28 degC by poisoned food technique; assay type: functional; settings: for EC50: read-out: ED50 (the source's name); in short: as §1

Compound	EC50 (Athelia rolfsii) [µg/mL]	EC50 (Macrophomina phaseolina) [µg/mL]	ED50 (Athelia rolfsii)	ED50 (Macrophomina phaseolina)
Fc1ccccc1/N=C/c1c(Cl)cccc1Cl	45.6 (≈ 170 µM)	45 (≈ 168 µM)	–	–
O=[N+]([O-])c1cccc(/C=N/c2cc(Cl)c(Cl)cc2Cl)c1	21.7 (≈ 65.9 µM)	6.17 (≈ 18.7 µM)	–	–
O=[N+]([O-])c1cccc(/C=N/c2ccco2)c1	201 (≈ 930 µM)	17.1 (≈ 79.2 µM)	–	–
Clc1ccc(/C=N/CCC/N=C/c2ccc(Cl)cc2Cl)c(Cl)c1	27.1 (≈ 69.9 µM)	17.8 (≈ 45.7 µM)	–	–
O=[N+]([O-])c1cccc(/C=N/CCC/N=C/c2cccc([N+](=O)[O-])c2)c1	–	–	inactive	inactive
O=[N+]([O-])c1cccc(/C=N/CCCC/N=C/c2cccc([N+](=O)[O-])c2)c1	–	–	inactive	inactive
Clc1ccc(/C=N/c2ccco2)c(Cl)c1	35.2 (≈ 147 µM)	23.1 (≈ 96.4 µM)	–	–
O=[N+]([O-])c1cccc(/C=N/c2ccccc2F)c1	160 (≈ 656 µM)	113 (≈ 462 µM)	–	–
Fc1ccccc1/N=C/c1ccc(Cl)cc1Cl	63.4 (≈ 237 µM)	15.6 (≈ 58 µM)	–	–
O=[N+]([O-])c1cccc(/C=N/c2cccc(F)c2)c1	175 (≈ 718 µM)	180 (≈ 737 µM)	–	–
Clc1cccc(Cl)c1/C=N/C1CCCCC1/N=C/c1c(Cl)cccc1Cl (stereo unspecified)	39.5 (≈ 92.3 µM)	124 (≈ 290 µM)	–	–
Clc1ccc(/C=N/c2cc(Cl)c(Cl)cc2Cl)c(Cl)c1	24.4 (≈ 68.9 µM)	3.05 (≈ 8.63 µM)	–	–
Clc1ccc(/C=N/C2CCCCC2/N=C/c2ccc(Cl)cc2Cl)c(Cl)c1 (stereo unspecified)	34.2 (≈ 79.9 µM)	18.3 (≈ 42.7 µM)	–	–
Fc1cccc(/N=C/c2ccc(Cl)cc2Cl)c1	548 (≈ 2040 µM)	600 (≈ 2240 µM)	–	–
Fc1ccc(/N=C/c2c(Cl)cccc2Cl)cc1	108 (≈ 403 µM)	123 (≈ 459 µM)	–	–
O=[N+]([O-])c1cccc(/C=N/c2ccc(F)cc2)c1	164 (≈ 672 µM)	190 (≈ 779 µM)	–	–
Clc1cccc(Cl)c1/C=N/CCCC/N=C/c1c(Cl)cccc1Cl	22.1 (≈ 54.8 µM)	12.4 (≈ 30.9 µM)	–	–
Clc1cccc(Cl)c1/C=N/c1ccco1	78.3 (≈ 326 µM)	45.7 (≈ 190 µM)	–	–
Fc1ccc(/N=C/c2ccc(Cl)cc2Cl)cc1	37.4 (≈ 140 µM)	21.8 (≈ 81.4 µM)	–	–
Clc1ccc(/C=N/CCCC/N=C/c2ccc(Cl)cc2Cl)c(Cl)c1	179 (≈ 444 µM)	100 (≈ 249 µM)	–	–
CCCCC(O)(Cn1cncn1)c1ccc(Cl)cc1Cl (stereo unspecified) [HEXACONAZOLE]	2.3 (≈ 7.32 µM)	1.7 (≈ 5.41 µM)	–	–
Fc1cccc(/N=C/c2c(Cl)cccc2Cl)c1	87 (≈ 324 µM)	54 (≈ 201 µM)	–	–
O=[N+]([O-])c1cccc(/C=N/C2CCCCC2/N=C/c2cccc([N+](=O)[O-])c2)c1 (stereo unspecified)	–	–	inactive	inactive
